The source of these data is ChEMBL document CHEMBL4177623, “Concise syntheses and HCV NS5B polymerase inhibition of (2'R)-3 and (2'S)-2'-ethynyluridine-10 and related nucleosides” (Bioorg Med Chem Lett, 2017).

Experiment [1] has as its target RNA-directed RNA polymerase (Hepacivirus hominis, UniProt O39930). Nature of the experiment: Inhibition of wild-type HCV genotype 1b BK NS5B Cdelta55 RNA dependent RNA polymerase using RNA as substrate after 1 hr in presence of NTPs by [33P]-CTP based topcount assay. Also noted: species or system Hepatitis C virus (isolate BK).
The next experiment concerns Hepatitis C virus. The experiment in a line: Antiviral activity against HCV genotype 1b Con1 infected in replicon cells after 3 days by real-time PCR analysis. In kind it is functional, organism-based, Hepacivirus hominis. To be noted: isolate Con1, 72 h. In short, it runs like this:
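Con1 genotype 1b replicon cells plated at 5000/well one day before dosing; inhibitor added from DMSO in 10 serial twofold dilutions, triplicate, final 0.5% DMSO, 10% FBS. Harvest 3 days post-dose; replicon RNA measured by real-time RT-PCR (Taqman) normalised to GAPDH RNA; EC50 derived.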

Structures are written as SMILES. Where only a bound is given, the exact number is not on record here.

Chain of RNA-directed RNA polymerase (O39930 whole entry): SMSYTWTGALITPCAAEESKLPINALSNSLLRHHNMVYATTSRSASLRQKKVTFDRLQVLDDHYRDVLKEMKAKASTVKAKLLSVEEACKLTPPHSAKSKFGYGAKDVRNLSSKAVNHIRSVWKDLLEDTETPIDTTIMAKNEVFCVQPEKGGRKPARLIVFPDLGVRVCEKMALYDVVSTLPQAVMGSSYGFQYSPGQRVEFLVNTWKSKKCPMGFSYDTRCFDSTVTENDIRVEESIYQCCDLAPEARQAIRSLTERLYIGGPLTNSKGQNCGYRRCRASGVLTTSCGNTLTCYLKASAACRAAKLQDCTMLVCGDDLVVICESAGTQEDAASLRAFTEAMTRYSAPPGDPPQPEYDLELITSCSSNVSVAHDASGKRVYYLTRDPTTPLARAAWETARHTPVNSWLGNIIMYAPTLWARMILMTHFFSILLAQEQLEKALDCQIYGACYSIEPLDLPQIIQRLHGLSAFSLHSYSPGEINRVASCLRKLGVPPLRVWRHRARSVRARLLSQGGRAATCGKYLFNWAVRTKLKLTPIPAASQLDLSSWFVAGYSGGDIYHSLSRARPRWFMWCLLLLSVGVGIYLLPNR

Consider `CCCCCCN(C)C.CCCCCCN(C)C.CCCCCCN(C)C.CCCCCCN(C)C.C[C@@]1(F)[C@H](O)[C@@H](COP(=O)(O)OP(=O)(O)OP(=O)(O)O)O[C@H]1n1ccc(=O)[nH]c1=O`, for which the IC50 (as a rule, the concentration that gives 50% inhibition) in experiment [1] stood at 1.1 µM.

Regarding `C#C[C@@]1(O)[C@H](O)[C@@H](CO)O[C@H]1n1ccc(=O)[nH]c1=O`, the EC50 (as a rule, the midpoint of the concentration-response curve) with Hepatitis C virus was > 100 µM.

In the case of `CC#C[C@@]1(O)[C@H](O)[C@@H](COP(=O)(O)OP(=O)(O)OP(=O)(O)O)O[C@H]1n1ccc(=O)[nH]c1=O`, in experiment [1], the IC50 was 0.16 µM.

Regarding `CC#C[C@@]1(F)[C@H](O)[C@@H](CO)O[C@H]1n1ccc(=O)[nH]c1=O`, the EC50 in the experiment on Hepatitis C virus is > 100 µM.

As for `C#C[C@]1(O)[C@H](O)[C@@H](COP(=O)(O)OP(=O)(O)OP(=O)(O)O)O[C@H]1n1ccc(=O)[nH]c1=O`, the IC50 in experiment [1] worked out at 54 µM.

Consider `C#C[C@@]1(O)[C@H](O)[C@@H](COP(=O)(O)OP(=O)(O)OP(=O)(O)O)O[C@H]1n1ccc(=O)[nH]c1=O`, for which the IC50 in experiment [1] worked out at 0.09 µM.

As for `C#C[C@@]1(F)[C@H](O)[C@@H](COP(=O)(O)OP(=O)(O)OP(=O)(O)O)O[C@H]1n1ccc(=O)[nH]c1=O`, in experiment [1], the IC50 was 3.6 µM.

As to `CC#C[C@@]1(F)[C@H](O)[C@@H](COP(=O)(O)OP(=O)(O)OP(=O)(O)O)O[C@H]1n1ccc(=O)[nH]c1=O`, the IC50 in experiment [1] came to 9.9 µM.

Turning to `CC#C[C@@]1(O)[C@H](O)[C@@H](CO)O[C@H]1n1ccc(=O)[nH]c1=O`, the EC50 in the experiment on Hepatitis C virus was > 100 µM.
